Activity calls are given as the source filed them. No cut-off for these calls is given here.
Assays:
Lipid bilayer [1] = assay: Binding affinity to POPC vesicles by surface plasmon resonance spectroscopy
Summary of the method: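 SPR on a dextran chip carrying immobilized POPC liposomes, with running buffer of 10 mM HEPES and 100 mM KCl at pH 7.4. Peptides in PBS were flowed at 25 μL/min at 10–1000 μM, with reference-subtracted response units. KD and Rmax were fitted from maximum response versus concentration. Regeneration used 20 mM CHAPS followed by fresh liposomes.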

Acinetobacter baumannii [2] = assay: Growth inhibition of Acinetobacter baumannii ATCC 19606 at 32 ug/ml after 18 hrs; type: functional; details: ATCC 19606 = CIP 70.34 = JCM 6841, 18 h, read-out: GI
Summary of the method: (§1)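 Mid-log cultures were prepared as above and seeded at 5×10^5 CFU/mL with compound at a final 32 μg/mL, then held static at 37 °C for 18 h. Growth was read as OD600. Percent inhibition was calculated against media-only and bacteria-only controls on the same plate.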

[3] = Hemolytic activity against human RBC at 3.125 uM after 1 hr by Drabkin's assay relative to control; type: ADME, cell-based, Erythrocyte; details: human red blood cells (erythrocytes), read-out: Activity
[4] = Induction of pore formation in DOPC vesicles at 20 uM after 3 mins by carboxyfluorescein dye leakage assay
Candida albicans = assay: Growth inhibition of Candida albicans ATCC 90028 at 32 ug/ml after 24 hrs by OD530 light-scattering microspectrophotometric method; details: ATCC 90028, 24 h, read-out: GI
Escherichia coli [5] = assay: Growth inhibition of Escherichia coli ATCC 25922 at 32 ug/ml after 18 hrs; type: functional; details: ATCC 25922, 18 h, read-out: GI; summary of the method: as §1
[6] = Hemolytic activity against human RBC at 25 uM after 1 hr by Drabkin's assay relative to control; type: ADME, cell-based, Erythrocyte; details: human red blood cells (erythrocytes), read-out: Activity
[7] = Hemolytic activity against human RBC at 50 uM after 1 hr by Drabkin's assay relative to control; type: ADME, cell-based, Erythrocyte; details: human red blood cells (erythrocytes), read-out: Activity
[8] = Hemolytic activity against human RBC at 0.78 uM after 1 hr by Drabkin's assay relative to control; type: ADME, cell-based, Erythrocyte; details: human red blood cells (erythrocytes), read-out: Activity
Klebsiella pneumoniae [9] = assay: Growth inhibition of multidrug-resistant Klebsiella pneumoniae ATCC 700603 at 32 ug/ml after 18 hrs; type: functional; details: ATCC 700603, 18 h, read-out: GI
Summary of the method: (§2)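 Mid-log cultures in cation-adjusted Mueller Hinton broth were added at 5×10^5 CFU/mL to wells at a final compound concentration of 32 μg/mL. Plates stood at 37 °C for 18 h. Growth was read by OD600, and % inhibition was computed against media-only and untreated-bacteria controls.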

Pseudomonas aeruginosa = assay: Growth inhibition of Pseudomonas aeruginosa ATCC 27853 at 32 ug/ml after 18 hrs; type: functional; details: ATCC 27853, 18 h, read-out: GI; summary of the method: as §1
Lipid bilayer [10] = assay: Induction of pore formation in POPC vesicles at 20 to 100 uM after 3 mins by carboxyfluorescein dye leakage assay
Erythrocyte = assay: Hemolytic activity against human RBC after 1 hr by Drabkin's assay; type: ADME, cell-based
[11] = Hemolytic activity against human RBC at 0.39 uM after 1 hr by Drabkin's assay relative to control; type: ADME, cell-based, Erythrocyte; details: human red blood cells (erythrocytes), read-out: Activity
Cryptococcus neoformans = assay: Growth inhibition of Cryptococcus neoformans H99 ATCC 208821 at 32 ug/ml after 24 hrs by resazurin dye-based microspectrophotometric assay; type: functional; details: var. grubii H99 ATCC 208821, 24 h, read-out: GI
Summary of the method: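 Yeasts were grown 3 days on YPD agar at 30 °C, suspended from five colonies and diluted in YNB broth to a final 2.5×10^3 CFU/mL. Compound at a final 32 μg/mL; incubated 24 h at 35 °C without shaking. C. albicans was read at OD530. C. neoformans was read as OD600–570 after resazurin (0.001% final) and a further 2 h at 35 °C. Fluconazole was the standard.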

[12] = Hemolytic activity against human RBC at 6.25 uM after 1 hr by Drabkin's assay relative to control; type: ADME, cell-based, Erythrocyte; details: human red blood cells (erythrocytes), read-out: Activity
[13] = Hemolytic activity against human RBC at 1.56 uM after 1 hr by Drabkin's assay relative to control; type: ADME, cell-based, Erythrocyte; details: human red blood cells (erythrocytes), read-out: Activity
[14] = Hemolytic activity against human RBC at 12.5 uM after 1 hr by Drabkin's assay relative to control; type: ADME, cell-based, Erythrocyte; details: human red blood cells (erythrocytes), read-out: Activity
Staphylococcus aureus [15] = assay: Growth inhibition of methicillin-resistant Staphylococcus aureus ATCC 43300 at 32 ug/ml after 18 hrs; type: functional; details: ATCC 43300, 18 h, read-out: GI; summary of the method: as §2
Escherichia coli [16] = assay: Antibacterial activity against Escherichia coli ATCC 25922 after 18 hrs by polystyrene 96-well plate-based method; type: functional
Summary of the method: (§3)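 Strains grown in cation-adjusted Mueller Hinton broth at 37 °C for 12 h, diluted 40-fold and regrown 1.5–3 h to mid-log. Inoculum was 5×10^5 CFU/mL in 12-point dose response, in non-binding surface or polystyrene plates, in duplicate. Plates stood at 37 °C for 18 h. MIC was read by OD600.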

Staphylococcus aureus [17] = assay: Antibacterial activity against methicillin-resistant Staphylococcus aureus ATCC 43300 after 18 hrs by polystyrene 96-well plate-based method; type: functional; summary of the method: as §3
Klebsiella pneumoniae [18] = assay: Antibacterial activity against multidrug-resistant Klebsiella pneumoniae ATCC 700603 after 18 hrs by non-binding surface 96-well plate-based method; type: functional; summary of the method: as §3
Escherichia coli [19] = assay: Antibacterial activity against Escherichia coli ATCC 25922 after 18 hrs by non-binding surface 96-well plate-based method; type: functional
Summary of the method: (§4)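 Cultured in cation-adjusted Mueller Hinton broth at 37 °C for 12 h, diluted 40-fold and grown 1.5–3 h to mid-log. Seeded at 5×10^5 CFU/mL over a 12-point dose response in non-binding surface and polystyrene 96-well plates, duplicates (n=2). Incubated static at 37 °C for 18 h. MIC read from OD600 light scattering; colistin and vancomycin as standards.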

Acinetobacter baumannii [20] = assay: Antibacterial activity against Acinetobacter baumannii ATCC 19606 after 18 hrs by polystyrene 96-well plate-based method; type: functional; details: ATCC 19606 = CIP 70.34 = JCM 6841; summary of the method: as §4
Staphylococcus aureus [21] = assay: Antibacterial activity against methicillin-resistant Staphylococcus aureus ATCC 43300 after 18 hrs by non-binding surface 96-well plate-based method; type: functional; summary of the method: as §3
Acinetobacter baumannii [22] = assay: Antibacterial activity against Acinetobacter baumannii ATCC 19606 after 18 hrs by non-binding surface 96-well plate-based method; type: functional; details: ATCC 19606 = CIP 70.34 = JCM 6841; summary of the method: as §3
Klebsiella pneumoniae [23] = assay: Antibacterial activity against multidrug-resistant Klebsiella pneumoniae ATCC 700603 after 18 hrs by polystyrene 96-well plate-based method; type: functional; summary of the method: as §3
[24] = Induction of pore formation in DOPC vesicles at 20 uM after 3 hrs by carboxyfluorescein dye leakage assay; details: in the assay text read “after 3 mins” for “after 3 hrs”
Summary of the method: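 POPC or DOPC liposomes were hydrated in 10 mM HEPES, 100 mM KCl, pH 7.4, containing 50 mM carboxyfluorescein. Size was checked by dynamic light scattering, and vesicles were used at 2.2×10^10 per mL. Peptide at 20 μM was equilibrated with vesicles for 3 min, and dye leakage was measured.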

| Compound | Kd (Lipid bilayer [1]) | Rmax (Lipid bilayer [1]) | inhibition of growth at 32 µg/mL (Acinetobacter baumannii [2]) | hemolysis at 1 h, 3.125 µM [3] | inhibition of growth at 32 µg/mL (Candida albicans) | inhibition of growth at 32 µg/mL (Escherichia coli [5]) | hemolysis at 1 h, 25 µM [6] | hemolysis at 1 h, 50 µM [7] | hemolysis at 1 h, 0.78 µM [8] | inhibition of growth at 32 µg/mL (Klebsiella pneumoniae [9]) | inhibition of growth at 32 µg/mL (Pseudomonas aeruginosa) | Activity (Erythrocyte) | hemolysis at 1 h, 0.39 µM [11] | inhibition of growth at 32 µg/mL (Cryptococcus neoformans) | hemolysis at 1 h, 6.25 µM [12] | hemolysis at 1 h, 1.56 µM [13] | hemolysis at 1 h, 12.5 µM [14] | inhibition of growth at 32 µg/mL (Staphylococcus aureus [15]) | also measured |
| --- | --- | --- | --- | --- | --- | --- | --- | --- | --- | --- | --- | --- | --- | --- | --- | --- | --- | --- | --- |
| O=C(NCCO)[C@@H]1CCCN1C(=O)N1CCCN1C(=O)[C@@H]1CCCN1C(=O)N1CCCN1C(=O)[C@@H]1CCCN1C(=O)N1CCCN1C(=O)[C@@H]1CCCN1C(=O)N1CCCN1C(=O)[C@@H]1CCCN1C(=O)N1CCCN1C(=O)[C@@H]1CCCN1C(=O)N1CCCN1C(=O)[C@@H]1CCCN1C(=O)N1CCCN1C(=O)[C@@H]1CCCN1C(=O)N1CCCN1C(=O)OCc1ccccc1 | 373 µM | 601 | 36.2% | 0.15% | 4.99% | 11.3% | -0.04% | -0.04% | 0.15% | 11.3% | -2.74% | Dose-dependent effect | -0.04% | -4.06% | -0.11% | 0.02% | -0.04% | 11.8% | Activity [4]: 13%; Activity (Lipid bilayer [10]): inactive |
| COLISTIN | – | – | – | – | – | – | – | – | – | – | – | – | – | – | – | – | – | – | MIC (Escherichia coli [16]): 0.125 µg/mL; MIC (Staphylococcus aureus [17]): > 32 µg/mL; MIC (Klebsiella pneumoniae [18]): 0.06 µg/mL; MIC (Escherichia coli [19]): 0.016 µg/mL; MIC (Acinetobacter baumannii [20]): 1 µg/mL; MIC (Staphylococcus aureus [21]): > 32 µg/mL; MIC (Acinetobacter baumannii [22]): 0.06 to 0.125 µg/mL; MIC (Klebsiella pneumoniae [23]): 0.25 µg/mL |
| CC(C)(C)OC(=O)[C@@H]1CCCN1C(=O)N1CCCN1C(=O)[C@@H]1CCCN1C(=O)N1CCCN1C(=O)[C@@H]1CCCN1C(=O)N1CCCN1C(=O)[C@@H]1CCCN1C(=O)N1CCCN1C(=O)[C@@H]1CCCN1C(=O)N1CCCN1C(=O)[C@@H]1CCCN1C(=O)N1CCCN1C(=O)[C@@H]1CCCN1C(=O)N1CCCN1C(=O)[C@@H]1CCCN1C(=O)N1CCCN1C(=O)OCc1ccccc1 | 2580 µM | 2640 | 15.9% | -0.12% | 5.75% | -1.93% | -0.41% | -0.73% | 0.04% | -1.93% | -6.76% | Dose-dependent effect | 0.08% | -8.19% | -0.37% | -0.24% | -0.04% | 20.5% | Activity [24]: inactive |

From ChEMBL document CHEMBL4196059, “Design, synthesis, and biological evaluation of stable β6.3-Helices: Discovery of non-hemolytic antibacterial peptides” (Eur J Med Chem, 2018)
